Fold change (FC), EC2 and inhibition data for 13 molecules are collected here from ChEMBL document CHEMBL4219168, “Design, synthesis, and evaluation of l-cystine diamides as l-cystine crystallization inhibitors for cystinuria” (Bioorg Med Chem Lett, 2018).

The subject of test [1] is Cystine. Kind of test: Inhibition of L-cystine crystallization assessed as increase in apparent aqueous solubility after 72 hrs by fluorescence assay relative to CDME. Summed up: (§1)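 Dose-response curves were run in supersaturated aqueous L-cystine, with apparent solubility read by fluorescence assay. EC2x is the effective concentration that doubles the apparent solubility of L-cystine in water. The ratio is the potency gain over the CDME control.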

Test [2] relates to Cystine. Put plainly: Inhibition of L-cystine crystallization assessed as increase in apparent aqueous solubility after 72 hrs by fluorescence assay. Summed up:
as §1

Test [3] deals with Cystine. Kind of test: Inhibition of L-cystine crystallization assessed as increase in apparent aqueous solubility at 2 to 10 uM after 72 hrs by fluorescence assay. A digest of the protocol: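 Supersaturated L-cystine in Millipore water was spiked 1:100 with 1 mM or 200 μM diamide stock, giving final 10 μM or 2 μM. Mixtures were held at 25 °C for 72 h. Apparent L-cystine solubility was then read with an in-house fluorescence assay. CDME served as positive control and water as blank.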

The test system of test [4] is Cystine. Put plainly: Inhibition of L-cystine crystallization assessed as increase in apparent aqueous solubility at 2 to 10 uM after 72 hrs by fluorescence assay relative to CDME.

The structures appear in SMILES notation. Active and inactive are the calls of the source. The rule behind the calls is not given here.

As to `CN1CCN(C(=O)[C@@H](N)CSSC[C@H](N)C(=O)N2CCN(C)CC2)CC1`, in the test on Cystine [1], the fold change (FC) amounted to 24.5. In the test on Cystine [2], the EC2 worked out at 0.26 µM. As to `CN[C@@H](CSSC[C@H](NC)C(=O)N(C)C)C(=O)N(C)C`, the inhibition entry in the test on Cystine [3] and in the test with Cystine [4] was “inactive” each time. As to `COC(=O)[C@@H](N)CSSC[C@H](N)C(=O)OC`, the EC2 with Cystine [2] was 6.37 µM. For the molecule `N[C@@H](CSSC[C@H](N)C(=O)N1CCOCC1)C(=O)N1CCOCC1`, the fold change (FC) with Cystine [1] came out at 7.4. Moreover, the EC2 in the test with Cystine [2] is 0.86 µM. Regarding `CN[C@@H](CSSC[C@H](NC)C(=O)NC1CC1)C(=O)NC1CC1`, the inhibition entry in the test on Cystine [3] and in the test with Cystine [4] was “inactive” throughout. Consider `CN[C@@H](CSSC[C@H](NC)C(=O)N1CCCCC1)C(=O)N1CCCCC1`, for which the inhibition result in the test with Cystine [3] and in the test on Cystine [4] was “inactive” throughout. In the case of `N[C@@H](CSSC[C@H](N)C(=O)NC1CC1)C(=O)NC1CC1`, in the test on Cystine [1], the fold change (FC) came to 1.8. Besides, in the test with Cystine [2], the EC2 is 3.53 µM.

For `CN[C@@H](CSSC[C@H](NC)C(=O)N1CCCC1)C(=O)N1CCCC1`, the inhibition entry in the test with Cystine [3] and in the test on Cystine [4] was “inactive” in each case. On to `N[C@@H](CSSC[C@H](N)C(=O)NCCO)C(=O)NCCO`, for which, in the test on Cystine [1], the fold change (FC) was determined as 3.2. Besides, the EC2 in the test on Cystine [2] amounted to 2.02 µM. Regarding `CN[C@@H](CSSC[C@H](NC)C(=O)NCCO)C(=O)NCCO`, the inhibition result with Cystine [3] and with Cystine [4] was “inactive” throughout. On to `N[C@@H](CSSC[C@H](N)C(=O)N1CCCCC1)C(=O)N1CCCCC1`, for which the fold change (FC) in the test on Cystine [1] came to 4. The EC2 in the test with Cystine [2] turned out to be 1.59 µM. Turning to `CN[C@@H](CSSC[C@H](NC)C(=O)N1CCOCC1)C(=O)N1CCOCC1`, the inhibition entry with Cystine [3] and with Cystine [4] was “inactive” throughout.

With `CCN(CC)C(=O)[C@H](CSSC[C@H](NC)C(=O)N(CC)CC)NC`, the inhibition entry with Cystine [3] and with Cystine [4] was “inactive” in each case.
